The values below come from ChEMBL document CHEMBL1134566, “Human thioredoxin reductase is efficiently inhibited by (2,2':6',2' '-terpyridine)platinum(II) complexes. Possible implications for a novel antitumor strategy” (J Med Chem, 2001).

Experiment [1] has as its target T1, Thioredoxin reductase (Homo sapiens, UniProt Q16881+Q9NNW7+Q86VQ6). In words: Inhibitory concentration at 50% inhibition. The format is protein assay. Put shortly:
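Tight-binding hTrxR inhibition. Human placental TrxR (~2 nM) in 100 mM potassium phosphate, 2 mM EDTA, pH 7.4, reduced with 200 μM NADPH, then preincubated with varying inhibitor for 5 min at 25 °C (footnote says 2 min). Activity started with 3 mM DTNB and read as A412 increase. IC50 taken from dose-response curves.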

In experiment [2] the target is T1, Thioredoxin reductase. Nature of the experiment: Inhibitory concentration used to inhibit the enzyme competitively with the substrate. The format is protein assay. Put shortly:
(§1)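 Reversible competitive component. About 2 nM placental hTrxR with DTNB 50 μM–1 mM and a single inhibitor concentration (10 nM–1 μM) in phosphate/EDTA buffer, pH 7.4. Started with 200 μM NADPH at 25 °C, TNB formation read at 412 nm. Km' compared with Km without inhibitor; Ki = Km[I]/(Km' − Km).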

Experiment [3] concerns the target T1, Thioredoxin reductase. In words: Inhibitory concentration for Km'. It counts as protein assay. The method, boiled down:
as §1

Experiment [4] addresses T1, Thioredoxin reductase. Nature of the experiment: Michaelis-Menten constant (Km') for DTNB (5,5'-dithiobis(2-nitrobenzoate) in the presence of the compound. The format is protein assay. Put shortly:
as §1

Experiment [5] addresses Glutathione reductase, mitochondrial (Homo sapiens) (UniProt P00390). In words: Percent inhibition of the glutathione reductase after 2 min incubation at 10 uM inhibitory concentration. Put shortly: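 Human glutathione reductase in 47 mM potassium phosphate, 1 mM EDTA, 200 mM KCl, pH 6.9, 100 μM NADPH. Enzyme preincubated 2 min with 10 μM compound in the assay mixture, then started with 1 mM GSSG at 25 °C. NADPH consumption followed as A340 decrease; percent inhibition versus uninhibited enzyme.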

Experiment [6] has as its system NCH89. Nature of the experiment: 50% Growth inhibition on NCH89 glioma cell lines. The format is functional, cell-based. The method, boiled down:
(§2)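 BrdU incorporation proliferation assay. 7×10^3 cells/well in RPMI 1640 with 10% FCS, 8 replicas. Compound added 24 h after seeding at 1, 5, 10 or 20 μM, either once or three times at 24 h intervals; 67 h total incubation. BrdU (100 μM final) added 48 h after first addition. Absorbance expressed relative to untreated controls (100%). IC50 ± SD from ≥2 independent experiments.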

The test system of experiment [7] is NCH37. In words: 50% Growth inhibition on NCH37 glioma cell lines.
Experiment [8] has as its system HNO 97 cell line. In words: 50% Growth inhibition on HNO97 head and neck squamous carcinoma cell lines. It counts as functional, cell-based. The method, boiled down:
as §2

Experiment [9] deals with NCH82. Nature of the experiment: 50% Growth inhibition on NCH82 glioma cell lines.
In experiment [10] the test system is HNO199 cell line. In words: 50% Growth inhibition on HNO199 head and neck squamous carcinoma cell lines. It counts as functional, cell-based. The method, boiled down:
as §2

Experiment [11] has as its target Glutathione reductase, mitochondrial (Homo sapiens) (UniProt P00390). In words: Percent GR activity after exposure to 3x1 uM concentration at regular intervals of 0,24,48 hours for the period of 67 hours. Put shortly:
(§3)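 NCH37 glioblastoma cells in RPMI 1640 with 10% FCS at 37 °C, 5% CO2, given compound once or as doses at 0, 24 and 48 h. Sampled at 30, 90, 270 min or 67 h. Intact cells washed in PBS and sonicated; cleared lysate assayed. TrxR used 100 μM E. coli thioredoxin, with NADPH oxidase background subtracted. GR used the GSSG/NADPH A340 assay. mU/10^6 cells given as % of untreated controls, mean of three experiments.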

The target is the same in experiment [12]. In words: Percent GR activity after exposure to 3x10 uM concentration at regular intervals of 0,24,48 hours for the period of 67 hours. The method, boiled down: as §3
Experiment [13] deals with T1, Thioredoxin reductase. In words: Percent TrxR activity after exposure to 10 uM for 67 hrs. It counts as functional. Put shortly: as §3
For experiment [14], the target named is T1, Thioredoxin reductase. In words: Percent TrxR activity after exposure to 3x10 uM concentration at regular intervals of 0,24,48 hours for the period of 67 hours. The format is functional. Put shortly: as §3
Experiment [15] concerns the target T1, Thioredoxin reductase. Nature of the experiment: Percent TrxR activity after exposure to 1 uM for 30 mins. It counts as functional. The method, boiled down:
as §3

The target in experiment [16] is Glutathione reductase, mitochondrial (Homo sapiens) (UniProt P00390). Nature of the experiment: Percent GR activity after exposure to 3x5 uM concentration at regular intervals of 0,24,48 hours for the period of 67 hours. Put shortly:
as §3

For experiment [17] the target is unchanged. In words: Percent GR activity after exposure to 5 uM for 67 hr. Put shortly:
as §3

The target of experiment [18] is T1, Thioredoxin reductase. Nature of the experiment: Percent TrxR activity after exposure to 3x5 uM concentration at regular intervals of 0,24,48 hours for the period of 67 hours. It counts as functional. Put shortly: as §3
In experiment [19] the target is Glutathione reductase, mitochondrial (Homo sapiens) (UniProt P00390). In words: Percent GR activity after exposure to 1 uM for 270 min. Put shortly: as §3
For experiment [20], the target named is T1, Thioredoxin reductase. In words: Percent TrxR activity after exposure to 5 uM for 67 hr. It counts as functional. Put shortly:
as §3

Experiment [21] addresses T1, Thioredoxin reductase. In words: Percent TrxR activity after exposure to 5 uM for 30 mins. It counts as functional. The method, boiled down: as §3
Experiment [22] deals with Glutathione reductase, mitochondrial (Homo sapiens) (UniProt P00390). Nature of the experiment: Percent GR activity after exposure to 10 uM for 67 hr. Put shortly: as §3
For experiment [23] the target is unchanged. In words: Percent GR activity after exposure to 1 uM for 30 min. The method, boiled down:
as §3

For experiment [24] the target is unchanged. In words: Percent GR activity after exposure to 1 uM for 67 hr. Put shortly: as §3
The target of experiment [25] is T1, Thioredoxin reductase. In words: Percent TrxR activity after exposure to 1 uM for 270 mins. It counts as functional. The method, boiled down: as §3
Experiment [26] deals with T1, Thioredoxin reductase. In words: Percent TrxR activity after exposure to 3x1 uM concentration at regular intervals of 0,24,48 hours for the period of 67 hours. It counts as functional. The method, boiled down: as §3
The target of experiment [27] is Glutathione reductase, mitochondrial (Homo sapiens) (UniProt P00390). Nature of the experiment: Percent GR activity after exposure to 1 uM for 90 min. Put shortly:
as §3

Experiment [28] concerns the target T1, Thioredoxin reductase. Nature of the experiment: Percent TrxR activity after exposure to 1 uM for 67h. It counts as functional. Put shortly: as §3
In experiment [29] the target is T1, Thioredoxin reductase. In words: Percent TrxR activity after exposure to 1 uM for 90 mins. The format is functional. The method, boiled down: as §3

One may read the IC50 as the concentration at which inhibition is half-maximal. A lower IC50 goes with inhibition by little substance. The Ki is the equilibrium dissociation constant of an inhibitor or competing ligand from its target. Low values mean higher affinity, high ones lower affinity. In general, inhibition refers to how much of the control response was suppressed. High values mean a response far below the control, low ones a response near the control.

T1 sequence (Q86VQ6 whole entry, looked up, chain 1 of 3): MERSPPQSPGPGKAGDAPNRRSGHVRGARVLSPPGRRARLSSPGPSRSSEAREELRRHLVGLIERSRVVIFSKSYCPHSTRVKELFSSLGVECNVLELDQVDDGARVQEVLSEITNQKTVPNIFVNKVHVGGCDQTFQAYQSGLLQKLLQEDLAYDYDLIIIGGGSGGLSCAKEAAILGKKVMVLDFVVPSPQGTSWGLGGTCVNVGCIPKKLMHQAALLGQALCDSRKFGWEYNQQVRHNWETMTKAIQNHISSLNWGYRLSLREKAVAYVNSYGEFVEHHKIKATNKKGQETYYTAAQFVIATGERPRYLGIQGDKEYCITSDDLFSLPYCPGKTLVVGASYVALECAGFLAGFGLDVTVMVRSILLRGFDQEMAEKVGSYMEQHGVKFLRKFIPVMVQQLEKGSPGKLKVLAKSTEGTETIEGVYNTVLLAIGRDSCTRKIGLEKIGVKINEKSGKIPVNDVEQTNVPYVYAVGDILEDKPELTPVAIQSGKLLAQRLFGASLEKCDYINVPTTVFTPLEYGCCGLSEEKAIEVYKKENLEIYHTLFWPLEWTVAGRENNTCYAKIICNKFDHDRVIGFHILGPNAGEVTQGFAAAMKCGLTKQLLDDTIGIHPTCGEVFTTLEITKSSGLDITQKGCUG
T1 sequence (Q9NNW7 whole entry, looked up, chain 2 of 3): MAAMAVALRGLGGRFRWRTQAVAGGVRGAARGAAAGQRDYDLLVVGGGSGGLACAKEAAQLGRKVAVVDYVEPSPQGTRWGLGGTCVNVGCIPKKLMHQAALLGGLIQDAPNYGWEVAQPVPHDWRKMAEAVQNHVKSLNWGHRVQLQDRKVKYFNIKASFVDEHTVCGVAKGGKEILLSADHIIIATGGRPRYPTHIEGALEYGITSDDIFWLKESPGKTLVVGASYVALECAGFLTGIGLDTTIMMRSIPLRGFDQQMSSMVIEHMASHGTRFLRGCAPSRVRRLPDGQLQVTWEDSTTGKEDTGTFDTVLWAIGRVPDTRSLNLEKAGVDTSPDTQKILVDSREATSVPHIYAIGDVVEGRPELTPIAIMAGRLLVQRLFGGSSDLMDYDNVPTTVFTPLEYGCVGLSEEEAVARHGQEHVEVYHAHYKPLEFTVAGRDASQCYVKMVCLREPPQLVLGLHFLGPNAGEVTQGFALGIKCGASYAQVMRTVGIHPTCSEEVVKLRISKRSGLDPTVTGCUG
T1 sequence (Q16881 whole entry, looked up, chain 3 of 3): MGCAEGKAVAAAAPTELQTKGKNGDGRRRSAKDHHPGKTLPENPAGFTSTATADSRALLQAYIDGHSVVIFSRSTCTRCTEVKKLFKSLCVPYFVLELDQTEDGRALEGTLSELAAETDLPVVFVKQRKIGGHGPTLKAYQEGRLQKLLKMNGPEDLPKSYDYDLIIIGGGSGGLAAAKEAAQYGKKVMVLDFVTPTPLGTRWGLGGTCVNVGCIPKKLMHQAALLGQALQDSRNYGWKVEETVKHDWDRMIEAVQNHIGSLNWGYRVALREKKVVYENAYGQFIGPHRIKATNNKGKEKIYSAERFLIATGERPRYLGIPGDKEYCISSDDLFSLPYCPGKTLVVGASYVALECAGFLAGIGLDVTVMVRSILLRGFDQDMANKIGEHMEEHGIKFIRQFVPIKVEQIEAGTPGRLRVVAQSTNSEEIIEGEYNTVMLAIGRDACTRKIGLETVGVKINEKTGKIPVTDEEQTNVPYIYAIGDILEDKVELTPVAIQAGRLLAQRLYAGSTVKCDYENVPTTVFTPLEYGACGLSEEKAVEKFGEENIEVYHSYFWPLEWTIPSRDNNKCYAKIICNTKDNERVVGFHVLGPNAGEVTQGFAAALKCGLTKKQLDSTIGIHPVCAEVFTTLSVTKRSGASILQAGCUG
Glutathione reductase, mitochondrial (Homo sapiens), sequence (P00390 whole entry): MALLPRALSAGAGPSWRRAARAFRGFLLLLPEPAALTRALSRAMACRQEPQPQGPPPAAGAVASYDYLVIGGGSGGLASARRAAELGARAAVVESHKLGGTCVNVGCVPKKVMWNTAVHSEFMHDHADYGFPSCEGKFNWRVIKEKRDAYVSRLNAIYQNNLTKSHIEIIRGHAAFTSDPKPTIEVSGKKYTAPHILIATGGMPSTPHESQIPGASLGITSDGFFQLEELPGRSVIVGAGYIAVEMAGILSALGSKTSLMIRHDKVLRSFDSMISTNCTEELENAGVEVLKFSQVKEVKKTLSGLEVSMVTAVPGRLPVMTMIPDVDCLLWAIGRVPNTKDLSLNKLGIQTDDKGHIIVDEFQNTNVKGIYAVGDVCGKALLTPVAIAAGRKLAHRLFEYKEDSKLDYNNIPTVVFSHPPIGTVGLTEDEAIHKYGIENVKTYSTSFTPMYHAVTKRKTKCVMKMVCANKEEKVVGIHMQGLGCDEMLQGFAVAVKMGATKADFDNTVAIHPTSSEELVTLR

On to “2-Mercaptoimidazole Bis[(4'-chloro-2,2':6',2''-terpyridine)platinum (II)] Trinitrate [listing 1 of 2 here]”, for which it took 3 nM to reach half-maximal inhibition in experiment [1] (IC50). In experiment [2], this substance came in with a Ki of 11 nM.
“2-Mercaptopyrimidine (4'-chloro-2,2':6',2''-terpyridine)platinum (II) Nitrate [listing 1 of 2 here]” returned an IC50 in experiment [1] of 7 nM. This substance also came in with an inhibition constant (Ki) in experiment [2] of 17 nM.
“2-Mercaptopyrimidine (4'-chloro-2,2':6',2''-terpyridine)platinum (II) Nitrate [listing 2 of 2 here]” returned a [I] for Km' in [3] of 0.1 µM. In addition, the Km' in [4] was determined as 715 µM. The inhibition in experiment [5] worked out at 66%.
In the case of “4-Mercaptoethanol-(2,2':6',2''-terpyridine)platinum (II) Nitrate [listing 1 of 2 here]”, the IC50 in [1] amounted to 35 nM. Moreover, the affinity in experiment [2] corresponds to a Ki of 348 nM.
“4-Mercaptoethanol-(2,2':6',2''-terpyridine)platinum (II) Nitrate [listing 2 of 2 here]” came in with a [I] for Km' in experiment [3] of 1 µM. Also, the Km' in experiment [4] was 399 µM. In experiment [5], this substance yielded an inhibition of 7%.
The substance “2-Mercaptopyridine (4'-chloro-2,2':6',2''-terpyridine)platinum (II) Nitrate [listing 1 of 2 here]” displayed a half-maximal inhibitory concentration (IC50) in experiment [1] of 6 nM. The substance further registered a Ki in [2] of 7 nM.
In [3], “2-Mercaptopyridine (4'-chloro-2,2':6',2''-terpyridine)platinum (II) Nitrate [listing 2 of 2 here]” gave a [I] for Km' of 0.01 µM. Moreover, the Km' in experiment [4] was found to be 247 µM. In experiment [5], this substance came in with an inhibition of 47%.
“4-Mercaptoethanol-(2,2':6',4'-chloro,2''-terpyridine)platinum (II) Nitrate [listing 1 of 2 here]” registered an IC50 in experiment [1] of 30 nM. In [2], this substance displayed a Ki of 22 nM.
Turning to “4-Mercaptopyridine (4'-chloro-2,2':6',2''-terpyridine)platinum (II) Nitrate [listing 1 of 2 here]”, the IC50 in experiment [1] stood at 4 nM; in experiment [6], 2500 nM; in experiment [7] it was 10500 nM; in experiment [8], 5500 nM; in experiment [9], 7400 nM; in experiment [10], 9200 nM. For the same substance, the inhibition constant (Ki) in experiment [2] came to 5 nM.
“2-Mercaptoimidazole Bis[(4'-chloro-2,2':6',2''-terpyridine)platinum (II)] Trinitrate [listing 2 of 2 here]” came in with a [I] for Km' in [3] of 0.1 µM. The Km' in [4] was found to be 1010 µM. For the same substance, the inhibition in experiment [5] was 20%.
In experiment [3], “4-Mercaptoethanol-(2,2':6',4'-chloro,2''-terpyridine)platinum (II) Nitrate [listing 2 of 2 here]” registered a [I] for Km' of 1 µM. The Km' in experiment [4] came to 4740 µM. In experiment [5], this substance yielded an inhibition of 55%.
“4-Mercaptopyridine (4'-chloro-2,2':6',2''-terpyridine)platinum (II) Nitrate [listing 2 of 2 here]” showed a [I] for Km' in [3] of 0.05 µM. Moreover, the Activity in experiment [11] is 180%; in [12] it was 180%; in [13], 80%; in experiment [14] it was 5%; in experiment [15], 50%; in [16], 220%. The Activity in experiment [17] worked out at 200%; in [18], 60%; in experiment [19], 110%; in experiment [20], 130%; in experiment [21] it was 30%; in experiment [22], 260%. Moreover, the Activity in [23] was 90%; in experiment [24], 220%; in [25], 90%; in experiment [26], 110%; in [27] it was 90%; in experiment [28], 160%. In [29], the Activity came out at 50%. Further, the Km' in experiment [4] worked out at 1060 µM. For the same substance, in [5], the inhibition was 90%.
